Laboratory results: ChEMBL document CHEMBL4706572, “Benzyl and benzoyl benzoic acid inhibitors of bacterial RNA polymerase-sigma factor interaction” (Eur J Med Chem, 2020)
Values after ≈ are worked out from the molar mass of the structure shown. Active and inactive are the calls of the source. The rule behind the calls is not given here.

Legend:
Streptococcus pneumoniae = assay: Antibacterial activity against Streptococcus pneumoniae ATCC 49619 after 20 hrs by CLSI based-broth microdilution method; format: functional
Summary of the method: (§1)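 Streptococci tested in Brain Heart Infusion broth. Two-fold dilutions from 256 to 0.5 μg/mL, inoculum approx. 5 × 10^5 CFU/mL. Incubated 20 h at 37 °C. MIC is the lowest concentration without visible growth.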

Staphylococcus aureus [1] = assay: Antibacterial activity against Staphylococcus aureus ATCC 25923 after 20 hrs by CLSI based-broth microdilution method; format: functional
Summary of the method: (§2)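 Broth microdilution in cation-adjusted Mueller-Hinton broth. Two-fold serial dilutions from 256 μg/mL down to 0.5 μg/mL. Inoculum approx. 5 × 10^5 CFU/mL. Incubated 20 h at 37 °C. MIC taken as the lowest concentration with no observable growth.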

Staphylococcus aureus [2] = assay: Antibacterial activity against Staphylococcus aureus ATCC 29213 after 20 hrs by CLSI based-broth microdilution method; format: functional; summary of the method: as §2
[3] = tested on: Staphylococcus epidermidis; assay: Antibacterial activity against Staphylococcus epidermidis ATCC 12228 after 20 hrs by CLSI based-broth microdilution method; format: functional; summary of the method: as §2
Enterococcus faecalis = assay: Antibacterial activity against Enterococcus faecalis ATCC 19433 after 20 hrs by CLSI based-broth microdilution method; format: functional
Summary of the method: (§3)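 Broth microdilution MIC. Two-fold serial dilutions from 256 μg/mL down to 0.5 μg/mL. Inoculum approx. 5 × 10^5 CFU/mL. Read after 20 h at 37 °C. MIC is the lowest concentration with no observable growth.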

Streptococcus pyogenes = assay: Antibacterial activity against Streptococcus pyogenes ATCC 19615 after 20 hrs by CLSI based-broth microdilution method; format: functional; summary of the method: as §1
Staphylococcus aureus [4] = assay: Inhibition of RNAP/sigma factor interaction in Staphylococcus aureus ATCC 29213 assessed as reduction in total protein level at 1/4 to 1/8 times MIC by fluorimetric method
Bacillus subtilis [5] = assay: Inhibition of GFP-fused RNAP subunit beta' interaction with sigma factor A in Bacillus subtilis BS1048 assessed as alteration in transcriptional complex localization by measuring diffusion of fluorescent signal into cytosol at 1 to 2 times MIC incubated for 15 mins by confocal microscopy; format: subcellular
Summary of the method: (§4)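 B. subtilis BS1048 (RpoC-GFP) grown from a single colony in LB at 37 °C to OD600 ~0.6. […] Cells mounted on 1.2% agarose under a coverslip and imaged by confocal microscopy with a 63×/1.3 oil objective for RNAP-GFP localization relative to the nucleoid.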

Staphylococcus aureus [6] = assay: Inhibition of RNAP/sigma factor interaction in Staphylococcus aureus ATCC 29213 assessed as reduction in total RNA level by fluorimetric method
Summary of the method: (§5)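 S. aureus ATCC 29213 master culture started at OD600 0.1 at 37 °C with shaking at 175 rpm. At OD600 0.2 it was split and given compound or control at ¼ and ⅛ MIC, plus a drug-free culture. Cells harvested when the control reached OD600 0.6, with volumes normalized to OD600 0.6 equivalent. DNA and RNA measured by Qubit fluorometry, protein by BCA; triplicate.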

Staphylococcus aureus [7] = assay: Inhibition of RNAP/sigma factor interaction in Staphylococcus aureus ATCC 29213 assessed as total DNA level at 1/4 to 1/8 times MIC by fluorimetric method; summary of the method: as §5
Clostridioides difficile [8] = assay: Antibacterial activity against Clostridium difficile ribotype 027 assessed as reduction in bacterial toxin B production at sub-inhibitory concentration incubated for 48 hrs under anaerobic condition by ELISA; format: functional, organism-based
Summary of the method: (§6)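 Incubated anaerobically at 37 °C for 48 h. Supernatants cleared at 10,000 × g for 2 min. TcdA and TcdB quantified by commercial ELISA, normalized to drug-free control. Duplicate, with technical and biological repeats.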

Clostridioides difficile [9] = assay: Antibacterial activity against Clostridium difficile ATCC 9689 assessed as reduction in bacterial toxin A production at sub-inhibitory concentration incubated for 48 hrs under anaerobic condition by ELISA; format: functional, organism-based; conditions: ATCC 9689 = DSM 1296; summary of the method: as §6
Streptococcus agalactiae = assay: Antibacterial activity against Streptococcus agalactiae ATCC 12386 after 20 hrs by CLSI based-broth microdilution method; format: functional; summary of the method: as §1
Clostridioides difficile [10] = assay: Antibacterial activity against Clostridium difficile ATCC 9689 assessed as reduction in bacterial toxin B production at sub-inhibitory concentration incubated for 48 hrs under anaerobic condition by ELISA; format: functional, organism-based; conditions: ATCC 9689 = DSM 1296; summary of the method: as §6
Clostridioides difficile [11] = assay: Antibacterial activity against Clostridium difficile ribotype 002 assessed as reduction in bacterial toxin B production at sub-inhibitory concentration incubated for 48 hrs under anaerobic condition by ELISA; format: functional, organism-based; summary of the method: as §6
Clostridioides difficile [12] = assay: Antibacterial activity against Clostridium difficile ribotype 002 assessed as reduction in bacterial toxin A production at sub-inhibitory concentration incubated for 48 hrs under anaerobic condition by ELISA; format: functional, organism-based; summary of the method: as §6
Clostridioides difficile [13] = assay: Antibacterial activity against Clostridium difficile ribotype 027 assessed as reduction in bacterial toxin A production at sub-inhibitory concentration incubated for 48 hrs under anaerobic condition by ELISA; format: functional, organism-based; summary of the method: as §6
Bacillus subtilis [14] = assay: Inhibition of GFP-fused RNAP subunit beta' interaction with sigma factor A in Bacillus subtilis BS1048 assessed as nucleoid delocalization at half MIC incubated for 15 mins by confocal microscopy; summary of the method: as §4
Bacillus subtilis [15] = assay: Antibacterial activity against Bacillus subtilis BS1048 after 20 hrs by CLSI based broth microdilution method; format: functional; summary of the method: as §3
[16] = Antibacterial activity against Staphylococcus saprophyticus ATCC 15305 after 20 hrs by CLSI based-broth microdilution method; format: functional, Staphylococcus saprophyticus subsp. saprophyticus; summary of the method: as §2
Clostridioides difficile [17] = assay: Antibacterial activity against Clostridium difficile ribotype 027 measured after 48 hrs under anaerobic condition by CLSI based-broth microdilution method; format: functional
Summary of the method: (§7)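 Compounds dissolved in DMSO. Media pre-reduced 3 h in an anaerobic chamber. Colonies from overnight anaerobic GAM agar grown to early log phase in BHI plus 0.5% w/v yeast extract and 0.05% L-cysteine. Adjusted to 0.5 McFarland, diluted 100 μL into 15 mL. Mixed 1:1 with serially diluted agents. Incubated anaerobically at 37 °C, growth read at 48 h, triplicate.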

Clostridioides difficile [18] = assay: Antibacterial activity against Clostridium difficile ATCC 9689 after measured 48 hrs under anaerobic condition by CLSI based-broth microdilution method; format: functional; conditions: ATCC 9689 = DSM 1296; summary of the method: as §7
Clostridioides difficile [19] = assay: Antibacterial activity against Clostridium difficile ribotype 002 measured after 48 hrs under anaerobic condition by CLSI based-broth microdilution method; format: functional; summary of the method: as §7

Q: With O=C(O)c1cccc(Cc2ccc(Sc3ccc(Cl)c(Cl)c3)c([N+](=O)[O-])c2)c1 as the molecule, how does the MIC (Streptococcus pneumoniae) read?
A: The MIC was > 256 µg/mL.

Q: What about the MIC (Staphylococcus aureus [1]) of the same molecule?
A: The MIC was > 256 µg/mL.

Q: And the MIC (Staphylococcus aureus [2])?
A: The MIC was > 256 µg/mL.

Q: With O=C(O)c1ccc(Cl)cc1C(=O)c1ccc(Sc2ccc(Cl)c(Cl)c2)c([N+](=O)[O-])c1 as the molecule, how does the MIC (Streptococcus pneumoniae) read?
A: The MIC was 8 µg/mL (≈ 16.6 µM).

Q: What about the MIC (Staphylococcus aureus [1]) of the same molecule?
A: Its MIC is 8 µg/mL (≈ 16.6 µM).

Q: And the MIC (Staphylococcus aureus [2])?
A: The MIC was 8 µg/mL (≈ 16.6 µM).

Q: Which MIC (Streptococcus pneumoniae) does the source give for Nc1ccccc1Sc1ccc(C(=O)c2ccccc2C(=O)O)cc1[N+](=O)[O-] here?
A: Its MIC is 256 µg/mL (≈ 649 µM).

Q: Which results are given for O=C(O)c1ccc(C(F)(F)F)cc1C(=O)c1ccc(Sc2ccc(Cl)c(Cl)c2)c([N+](=O)[O-])c1?
A: MIC [3]: 0.5 µg/mL (≈ 0.968 µM); MIC (Enterococcus faecalis): 8 µg/mL (≈ 15.5 µM); MIC (Streptococcus pyogenes): 4 µg/mL (≈ 7.75 µM); inhibition (Staphylococcus aureus [4]): Active; inhibition (Bacillus subtilis [5]): Active; inhibition (Staphylococcus aureus [6]): Dose-dependent effect; inhibition (Staphylococcus aureus [7]): inactive; Activity (Clostridioides difficile [8]): Dose-dependent effect; Activity (Clostridioides difficile [9]): Dose-dependent effect; MIC (Streptococcus pneumoniae): 2 µg/mL (≈ 3.87 µM); MIC (Streptococcus agalactiae): 4 µg/mL (≈ 7.75 µM); MIC (Staphylococcus aureus [1]): 4 µg/mL (≈ 7.75 µM); MIC (Staphylococcus aureus [2]): 4 µg/mL (≈ 7.75 µM); Activity (Clostridioides difficile [10]): Dose-dependent effect; Activity (Clostridioides difficile [11]): Dose-dependent effect; Activity (Clostridioides difficile [12]): Dose-dependent effect; Activity (Clostridioides difficile [13]): Dose-dependent effect; inhibition (Bacillus subtilis [14]): Active; MIC (Bacillus subtilis [15]): 2 µg/mL (≈ 3.87 µM); MIC [16]: 1 µg/mL (≈ 1.94 µM)

Q: Which results are given for COc1ccccc1C(=O)c1ccc(Sc2ccc(Cl)c(Cl)c2)c([N+](=O)[O-])c1?
A: MIC (Streptococcus pneumoniae): > 256 µg/mL; MIC (Staphylococcus aureus [1]): > 256 µg/mL; MIC (Staphylococcus aureus [2]): > 256 µg/mL

Q: What does the source list for O=C(O)c1cc(C(F)(F)F)ccc1Cc1ccc(Sc2ccc(Cl)c(Cl)c2)c([N+](=O)[O-])c1?
A: MIC (Streptococcus pneumoniae): 2 µg/mL (≈ 3.98 µM); MIC (Staphylococcus aureus [2]): 8 µg/mL (≈ 15.9 µM)

Q: Which results are given for COc1ccc(C(=O)O)c(C(=O)c2ccc(Sc3ccc(Cl)c(Cl)c3)c([N+](=O)[O-])c2)c1?
A: MIC (Streptococcus pneumoniae): 8 µg/mL (≈ 16.7 µM); MIC (Staphylococcus aureus [1]): 16 µg/mL (≈ 33.5 µM); MIC (Staphylococcus aureus [2]): 8 µg/mL (≈ 16.7 µM)

Q: Which MIC (Streptococcus pneumoniae) does the source give for O=C(O)c1ccccc1C(=O)c1ccc(Sc2ccc(Cl)c(Cl)c2)c([N+](=O)[O-])c1 here?
A: The MIC was 8 µg/mL (≈ 17.8 µM).

Q: What about the MIC (Staphylococcus aureus [1]) of the same molecule?
A: Its MIC is 16 µg/mL (≈ 35.7 µM).

Q: And the MIC (Staphylococcus aureus [2])?
A: Its MIC is 16 µg/mL (≈ 35.7 µM).

Q: With O=C(O)c1ccc(C(F)(F)F)cc1Cc1ccc(Sc2ccc(Cl)c(Cl)c2)c([N+](=O)[O-])c1 as the molecule, how does the MIC (Streptococcus pneumoniae) read?
A: Its MIC is 1 µg/mL (≈ 1.99 µM).

Q: With CN[C@H](CC(C)C)C(=O)N[C@H]1C(=O)N[C@@H](CC(N)=O)C(=O)N[C@H]2C(=O)N[C@H]3C(=O)N[C@H](C(=O)N[C@H](C(=O)O)c4cc(O)cc(O)c4-c4cc3ccc4O)[C@H](O)c3ccc(c(Cl)c3)Oc3cc2cc(c3O[C@@H]2O[C@H](CO)[C@@H](O)[C@H](O)[C@H]2O[C@H]2C[C@](C)(N)[C@H](O)[C@H](C)O2)Oc2ccc(cc2Cl)[C@H]1O [VANCOMYCIN] as the molecule, how does the MIC [3] read?
A: Its MIC is 0.5 µg/mL (≈ 0.345 µM).

Q: And the MIC (Enterococcus faecalis)?
A: Its MIC is 1 µg/mL (≈ 0.69 µM).

Q: And the MIC (Streptococcus pyogenes)?
A: The MIC was 1 µg/mL (≈ 0.69 µM).

Q: And the MIC (Clostridioides difficile [17])?
A: Its MIC is 2 µg/mL (≈ 1.38 µM).

Q: What about the MIC (Clostridioides difficile [18]) of the same molecule?
A: Its MIC is 4 µg/mL (≈ 2.76 µM).

Q: What about the Activity (Clostridioides difficile [8]) of the same molecule?
A: Its Activity is “inactive”.

Q: What about the MIC (Clostridioides difficile [19]) of the same molecule?
A: Its MIC is 2 µg/mL (≈ 1.38 µM).

Q: And the Activity (Clostridioides difficile [9])?
A: Its Activity is “inactive”.

Q: And the MIC (Streptococcus agalactiae)?
A: The MIC was 2 µg/mL (≈ 1.38 µM).

Q: And the Activity (Clostridioides difficile [10])?
A: Its Activity is “inactive”.

Q: What about the Activity (Clostridioides difficile [11]) of the same molecule?
A: Its Activity is “inactive”.

Q: What about the Activity (Clostridioides difficile [12]) of the same molecule?
A: The Activity was “inactive”.

Q: And the Activity (Clostridioides difficile [13])?
A: Its Activity is “inactive”.

Q: What about the MIC [16] of the same molecule?
A: The MIC was 0.25 µg/mL (≈ 0.173 µM).

Q: For O=C(O)c1cc(Cl)ccc1C(=O)c1ccc(Sc2ccc(Cl)c(Cl)c2)c([N+](=O)[O-])c1, which MIC (Streptococcus pneumoniae) is on record?
A: The MIC was 8 µg/mL (≈ 16.6 µM).

Q: What about the MIC (Staphylococcus aureus [1]) of the same molecule?
A: The MIC was 8 µg/mL (≈ 16.6 µM).

Q: What about the MIC (Staphylococcus aureus [2]) of the same molecule?
A: The MIC was 4 µg/mL (≈ 8.29 µM).
